High-throughput results deposited in PubChem BioAssay by several laboratories.
The sample as a whole holds a higher share of hits than the screen did.
Lung fibro prol = blocks proliferation of human lung fibroblasts; 85,000 compounds, 1.1% hits; viability, % at 10 µM; LL 47 human lung fibroblast viability, ATP luminescence; stronger effect = lower value;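 active = viability at or below 50% in the single dose screen; inactive = viability above 50%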;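 also: compound exposure lasted 72 h before the ATP readout; 100% = median luminescence of untreated cell-only wells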
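Material: Human LL 47 lung fibroblast cells | Input: 1,150 cells/well | Buffer or medium: IMEM plus 15% FBS | Compound dosing: 0.1% DMSO in all compound wells | Times: Overnight cell rest, 72 h compound treatment at 37 °C | Signal: CellTiter-Glo luminescence measuring cellular ATP | Measure: % viability versus median cells-only luminescence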
PTEN del growth = growth suppressors of cells with PTEN tumor suppressor deletion | HCT116 PTEN-null viability, CellTiter-Glo, 60 h; stronger effect = lower value | viability, % at 10 µM | 140,000 compounds, 1.2% hits;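 active = viability at or below a set limit, 4 SD under the median of all tested compounds, cut at about 3.7% in these data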;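 also: PTEN knockout HCT116 line with beta catenin targeted HCT116 as companion control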
PTK2B oligo ant = blocks oligomerization of human Pyk2 in cells; Q14289; Q293 cells, Pyk2 FERM NanoBiT luminescence; stronger effect = lower value; z-score (the deposit names both 25 µM and 10 µM); 99,000 compounds, 0.83% hits; AID 1347419;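 active = Z-score of -3 or lower, scaled per plate to the spread of control and sample wells; inactive = z-score above -3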;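 also: negative z-score means lost luminescence so less FERM oligomerization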
Target sequence (Q14289 whole entry, looked up): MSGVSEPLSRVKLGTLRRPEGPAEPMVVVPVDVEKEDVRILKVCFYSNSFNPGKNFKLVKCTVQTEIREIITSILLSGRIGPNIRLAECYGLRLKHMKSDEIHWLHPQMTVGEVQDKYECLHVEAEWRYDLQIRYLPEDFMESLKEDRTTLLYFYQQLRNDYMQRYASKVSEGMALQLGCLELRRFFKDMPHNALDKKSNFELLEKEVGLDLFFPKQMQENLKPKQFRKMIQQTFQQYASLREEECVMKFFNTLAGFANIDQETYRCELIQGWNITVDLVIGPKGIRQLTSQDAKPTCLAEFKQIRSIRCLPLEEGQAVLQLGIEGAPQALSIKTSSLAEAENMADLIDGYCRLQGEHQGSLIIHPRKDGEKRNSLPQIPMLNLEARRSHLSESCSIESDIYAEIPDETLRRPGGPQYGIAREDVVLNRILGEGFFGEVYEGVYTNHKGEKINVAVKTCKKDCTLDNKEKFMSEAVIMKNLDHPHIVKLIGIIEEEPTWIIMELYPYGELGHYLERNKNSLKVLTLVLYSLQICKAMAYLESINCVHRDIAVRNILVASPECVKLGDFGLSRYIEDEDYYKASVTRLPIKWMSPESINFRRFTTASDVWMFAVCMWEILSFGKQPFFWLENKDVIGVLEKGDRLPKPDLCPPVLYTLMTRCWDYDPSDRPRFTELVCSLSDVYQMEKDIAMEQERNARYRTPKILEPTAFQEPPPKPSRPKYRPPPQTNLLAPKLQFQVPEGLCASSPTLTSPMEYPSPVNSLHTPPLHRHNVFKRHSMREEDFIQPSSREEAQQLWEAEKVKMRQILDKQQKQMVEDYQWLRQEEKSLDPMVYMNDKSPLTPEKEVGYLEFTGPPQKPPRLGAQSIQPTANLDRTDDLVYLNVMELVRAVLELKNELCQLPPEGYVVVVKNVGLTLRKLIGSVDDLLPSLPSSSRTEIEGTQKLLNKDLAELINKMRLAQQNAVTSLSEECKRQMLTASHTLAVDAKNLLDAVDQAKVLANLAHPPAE
HUVEC prolif 384 = blocks proliferation of human endothelial cells; HUVEC proliferation, CellTiter-Glo luminescence, 72 h; stronger effect = lower value; viability, % at 10 µM (by protocol); 86,000 compounds, 1.1% hits; AID 648;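 active = viability at or below 30%; inactive = viability above 30%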;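 also: 100% = median luminescence of DMSO-only cell control wells on each plate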
H69AR growth 86K = blocks growth of human H69AR lung tumor cells | H69AR lung tumor viability, ATP luminescence, 72 h; stronger effect = lower value | viability, % at 10 µM | 85,000 compounds, 6% hits | AID 598;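 active = viability at or below 40%; inactive = viability above 40%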;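 also: multidrug resistant small cell line overexpressing MRP-1 efflux transporter; 100% = mean luminescence of untreated control wells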
HCT116 bCat-KO = beta-catenin-lacking colon tumor cell growth suppression; HCT116 beta-catenin knockout viability, CellTiter-Glo, 60 h; stronger effect = lower value; 140,000 compounds, 1.5% hits; AID 818; viability, % at 10 µM;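 active = viability at or under a set limit, the compound median less 4 SD, cut at about 6% in these data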;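 also: 0% = Hyamine 1622 control at 20 µM and 100% = untreated cell control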
* hit, by the source's call; x = not tested or not shown.

SMILES	Lung fibro prol	PTEN del growth	PTK2B oligo ant	HUVEC prolif 384	H69AR growth 86K	HCT116 bCat-KO
CC1(C)CC(=O)C2=C(C1)N(c1ccccc1)C(N)=C(C#N)C2c1ccccc1 (configuration not stated)	87	99	0.75	93	57	89
CCOc1ccc(-c2n[nH]c(C)c2-c2ccccc2OC)c(O)c1	85	25	-1.5	58	6.7*	28
Cn1c(-c2ccc(C=O)s2)nc2c3ccccc3c3ccccc3c21	89	7	-3.6*	60	18*	25
O=C1C(Nc2ccccc2)=C(NS(=O)(=O)c2ccccc2)C(=O)c2ccccc21	x	71	x	x	x	79
CCc1ccc(-c2nc(CN3CCCC(C(=O)O)C3)c(C)o2)cc1 (configuration not stated)	98	91	x	108	107	109
CCn1c(/C=C2/C(=O)N(C)c3ccccc32)nc2ccccc2c1=O	x	64	-0.9	x	x	69
Cc1ccc(-c2nnn(CC(=O)N(Cc3ccccc3F)C(C(=O)NC3CCCC3)c3ccncc3)n2)o1 (configuration not stated)	101	87	0.58	101	46	88
COc1ccccc1OCC(=O)OC/C(O)=C(\C#N)c1nc2ccccc2[nH]1	x	2.2*	x	x	x	5.5*
CC1(C)OC(C)(C)/C(=C/Nc2ccccc2)C1=O	x	108	x	x	x	98
Cn1cc(C(=O)N/N=C/C(Br)=C/c2ccccc2)ccc1=O	x	3.3*	x	x	x	3.6*
CCCCS(=O)(=O)/C=C\C=C/S(=O)(=O)CCCC	2.5*	2.0*	0.13	49*	1.0*	1.7*
Cc1ccc2nc(/C(C#N)=C\c3ccc([N+](=O)[O-])o3)[nH]c2c1	x	1.5*	-2.5	x	x	1.9*
CCCCCOC(=O)Cn1c(=O)c2c(nc(N3CCOCC3)n2C)n(C)c1=O	96	84	0.07	94	35*	87
Cc1cc(C(=O)CSc2n[nH]c(N)n2)c(C)n1-c1ccccc1	x	81	-0.41	x	x	65
C=C(C)CN(CC)c1nc(N)c2c(N)nc3c(c2c1C#N)CC(=O)N3C12CC3CC(CC(C3)C1)C2	x	33	-1.2	x	x	27
COC(=O)c1oc2ccc(Br)cc2c1NC(=O)CCN1CCOCC1	103	92	0.34	90	87	85
CC(NC(=O)/C=C/c1ccc(Br)cc1)c1ccc(Cl)cc1 (configuration not stated)	x	92	x	x	x	92
COc1cc(C(c2nnnn2C(C)(C)C)N2CCN(c3nc4ccccc4s3)CC2)ccc1O (configuration not stated)	84	73	-0.92	96	9.0*	70
O=C(Nc1ccc2c(c1)OCCO2)c1cc2sccc2n1Cc1ccc(F)cc1	93	72	-3.1*	92	101	61
Cc1ccc(C)c2sc(NC(=O)c3nc4ccccc4s3)nc12	x	23	x	x	x	21
N#CCCCN1C(=O)C(O)(CC(=O)c2ccc3c(c2)OCCO3)c2ccccc21 (configuration not stated)	103	100	-1	94	92	78
COc1ccc(CNC(=O)C(c2ccncc2)N(C(=O)Cc2cccs2)c2ccccc2)cc1 (configuration not stated)	x	101	x	x	x	83
Cc1cccc(N=Nc2ccc(O)c3ncccc23)c1	x	14	x	x	x	6.0*
O=C(Cc1cccs1)N(Cc1cccs1)C1(C(=O)NC2CCCCC2)CCCCC1	86	51	-4.5*	101	65	54
CCn1c(NC(=O)c2cccc(Cn3cc(Cl)cn3)c2)nc2ccccc21	66	40	x	88	61	45
SMILES	Lung fibro prol	PTEN del growth	PTK2B oligo ant	HUVEC prolif 384	H69AR growth 86K	HCT116 bCat-KO
NC(=O)C1(N2CCCCC2)CCN(C(=O)NC2CCCCC2)CC1	x	87	-0.12	100	102	93
O=C(NNC(=O)C1[C@H]2CCCC[C@@H]12)NC1CCCCC1 (some centres not stated)	x	97	x	x	x	92
CCOC(=O)c1oc2ccccc2c1NC(=O)c1cccc(OC)c1OC	89	45	-1.5	63	30*	54
Cc1cccc(NC(=O)CSc2ncnc3c2oc2ccccc23)c1	89	96	x	76	30*	89
COc1cc(/C=C2/C(=N)N3C=CSC3=NC2=O)ccc1OCCCOc1c(C)cccc1C	94	87	-0.27	77	44	87
CCC1CCc2c(sc3nc(SCC(=O)NCc4ccco4)n(-c4ccccc4)c(=O)c23)C1 (configuration not stated)	64	79	-0.7	38	3.0*	81
